Laboratory results from ChEMBL document CHEMBL2146414, “Lignan derivatives from Krameria lappacea roots inhibit acute inflammation in vivo and pro-inflammatory mediators in vitro” (J Nat Prod, 2011).
Activity calls are given as the source filed them. The calls are words filed in the database; no cut-off is given here.

How the values were obtained:
[1] = tested on: Mus musculus; assay: Antiinflammatory activity in CD1 mouse ear dermatitis model assessed as inhibition of Croton oil-induced ear edema at 0.10 umol administered topically per cm'2 of ear measured after induction of dermatitis relative to untreated control; assay type: functional
Method in brief: (§1)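 Male CD-1 mice (28–32 g), anesthetized with ketamine 145 mg/kg i.p.; right ear (about 1 cm2) given 80 μg croton oil in 15 μL acetone, with test substance co-applied in acetone; left ear left untreated. Controls received irritant only. 6 mm punches taken from both ears; edema = weight difference treated minus untreated; % inhibition vs controls. ID50 by graphic interpolation of log dose–effect curves; ANOVA with Dunnett's test.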

[2] = tested on: Mus musculus; assay: Antiinflammatory activity in CD1 mouse ear dermatitis model assessed as inhibition of Croton oil-induced ear edema administered topically per cm'2 of ear measured after induction of dermatitis relative to untreated control; assay type: functional
[3] = tested on: Mus musculus; assay: Antiinflammatory activity in CD1 mouse ear dermatitis model assessed as inhibition of Croton oil-induced ear edema at 0.04 umol administered topically per cm'2 of ear measured 6 hrs after induction of dermatitis relative to untreated control; assay type: functional; method in brief: as §1
[4] = tested on: Mus musculus; assay: Antiinflammatory activity in CD1 mouse ear dermatitis model assessed as inhibition of Croton oil-induced ear edema at 0.04 umol administered topically per cm'2 of ear measured 12 hrs after induction of dermatitis relative to untreated control; assay type: functional; method in brief: as §1
[5] = tested on: Mus musculus; assay: Antiinflammatory activity in CD1 mouse ear dermatitis model assessed as reduction in AUC of Croton oil-induced ear edema response at 0.04 umol administered topically per cm'2 of ear measured 48 hrs after induction of dermatitis relative to untreated control; assay type: functional
Method in brief: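 Croton oil dermatitis on the right ear of anesthetized male CD-1 mice, with compound co-applied topically in acetone. Ear punch weight difference (treated minus untreated ear) measured at several times up to 48 h.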

[6] = tested on: Mus musculus; assay: Antiinflammatory activity in CD1 mouse ear dermatitis model assessed as reduction in leukocyte infiltration-based myeloperoxidase activity at 0.04 umol administered topically per cm'2 of ear measured 3 to 48 hrs post dermatitis induction relative to untreated control; assay type: functional
Method in brief: (§2)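 Same croton oil ear model in CD-1 mice. The ear punch is homogenized in 0.1 M acetate pH 4.2 with 0.1% HTAB and centrifuged 15000g for 5 min. Supernatant myeloperoxidase is assayed with 2.83 mM TMB plus 0.7 mM H2O2 for 5 min at 25 °C, stopped with acetic acid, A620, duplicates.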

[7] = tested on: Mus musculus; assay: Antiinflammatory effect in CD1 mouse ear dermatitis model assessed as reduction in vascular changes at 0.04 umol administered topically per cm'2 of ear measured after 6 hrs post dermatitis induction relative to control; assay type: functional, organism-based
Method in brief: (§3)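 Male CD-1 mice (28–32 g) anesthetized with ketamine 145 mg/kg ip; right ear (about 1 cm2) given 80 μg croton oil in 15 μL acetone with test substance co-applied in acetone; controls irritant only; left ear untreated. Ears fixed in 10% formalin, paraffin-embedded, 10 μm sections stained hematoxylin-eosin or Giemsa, examined by light microscopy at set times after induction.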

[8] = tested on: Mus musculus; assay: Antiinflammatory effect in CD1 mouse ear dermatitis model assessed as reduction in cellular changes at 0.04 umol administered topically per cm'2 of ear measured after 6 hrs post dermatitis induction relative to control; assay type: functional, organism-based; method in brief: as §3
[9] = tested on: Mus musculus; assay: Antiinflammatory activity in CD1 mouse ear dermatitis model assessed as inhibition of Croton oil-induced ear edema at 0.01 umol administered topically per cm'2 of ear measured after induction of dermatitis relative to untreated control; assay type: functional; method in brief: as §1
[10] = tested on: Mus musculus; assay: Antiinflammatory activity in CD1 mouse ear dermatitis model assessed as inhibition of Croton oil-induced ear edema at 0.03 umol administered topically per cm'2 of ear measured after induction of dermatitis relative to untreated control; assay type: functional; method in brief: as §1
[11] = tested on: Mus musculus; assay: Antiinflammatory activity in CD1 mouse ear dermatitis model assessed as reduction in AUC of global leukocyte infiltration-based myeloperoxidase activity at 0.04 umol administered topically per cm'2 of ear measured 3 to 48 hrs post dermatitis induction relative to untreated control; assay type: functional; method in brief: as §2
[12] = tested on: Radical scavenging activity; assay: Antioxidant activity assessed as DPPH free radical scavenging activity after 30 mins by spectrophotometry; assay type: functional; details: read-out: IC50
[13] = Inhibition of NFkappaB activity transfected in HEK293 cells pretreated for 1 hr before 6 hrs of LPS challenge by luciferase reporter gene assay; details: Homo sapiens
[14] = tested on: Mus musculus; assay: Antiinflammatory activity in CD1 mouse ear dermatitis model assessed as inhibition of Croton oil-induced ear edema at 0.30 umol administered topically per cm'2 of ear measured after induction of dermatitis relative to untreated control; assay type: functional; method in brief: as §1
[15] = tested on: Mus musculus; assay: Antiinflammatory activity in CD1 mouse ear dermatitis model assessed as inhibition of Croton oil-induced ear edema at 1 umol administered topically per cm'2 of ear measured after induction of dermatitis relative to untreated control; assay type: functional; method in brief: as §1
[16] = tested on: Mus musculus; assay: Antiinflammatory effect in CD1 mouse ear dermatitis model assessed as reduction in vascular changes at 0.4 umol administered topically per cm'2 of ear measured after 6 hrs post dermatitis induction relative to control; assay type: functional, organism-based; method in brief: as §3
[17] = tested on: Mus musculus; assay: Antiinflammatory effect in CD1 mouse ear dermatitis model assessed as reduction in cellular changes at 0.4 umol administered topically per cm'2 of ear measured after 6 hrs post dermatitis induction relative to control; assay type: functional, organism-based; method in brief: as §3
[18] = tested on: Mus musculus; assay: Antiinflammatory effect in CD1 mouse ear dermatitis model assessed as preservance of mast cell degranulation at 0.4 umol administered topically per cm'2 of ear measured after 6 hrs post dermatitis induction relative to control; assay type: functional, organism-based; method in brief: as §3
[19] = tested on: Mus musculus; assay: Antiinflammatory effect in CD1 mouse ear dermatitis model assessed as reduction in mast cell degranulation at 0.4 umol administered topically per cm'2 of ear measured after 6 hrs post dermatitis induction relative to control; assay type: functional, organism-based; method in brief: as §3
[20] = tested on: Mus musculus; assay: Antiinflammatory effect in CD1 mouse ear dermatitis model assessed as reduction in leukocyte infiltration-based myeloperoxidase at 0.4 umol administered topically per cm'2 of ear measured after 6 hrs post dermatitis induction relative to control; assay type: functional, organism-based
Method in brief: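 CD-1 mice, croton oil 80 μg in acetone on right ear with topical test substance; ear punch (6 mm) homogenized in 0.1 M sodium acetate pH 4.2 with 0.1% HTAB, centrifuged 15000g 5 min; supernatant myeloperoxidase measured with TMB (2.83 mM) and 0.7 mM H2O2, 5 min at 25 °C, stopped with acetic acid, A620; duplicates; units = nM TMB oxidized/min.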

[21] = tested on: Mus musculus; assay: Antiinflammatory effect in CD1 mouse ear dermatitis model assessed as dermal swelling at 0.4 umol administered topically per cm'2 of ear after 9 hrs of post dermatitis induction relative to control; assay type: functional, organism-based; method in brief: as §3
[22] = tested on: Mus musculus; assay: Antiinflammatory activity in CD1 mouse ear dermatitis model assessed as inhibition of Croton oil-induced ear edema at 0.4 umol administered topically per cm'2 of ear measured 48 hrs after induction of dermatitis relative to untreated control

## C[C@]12CCC(=O)C=C1CC[C@@H]1[C@@H]2[C@@H](O)C[C@@]2(C)[C@H]1CC[C@]2(O)C(=O)CO [HYDROCORTISONE]
[1]
  inhibition (INH): 77%
[2]
  ID50: 0.03 umol/cm2
[3]
  inhibition (INH): 79%
[4]
  inhibition (INH): 60%
[5]
  inhibition (INH): 69%
[6]
  inhibition (INH): 35%
[7]
  inhibition: Active
[8]
  inhibition: Active
[9]
  inhibition (INH): 29%
[10]
  inhibition (INH): 55%
[11]
  inhibition (INH): 51%

## O=C1O[C@H]([C@@H](O)CO)C(O)=C1O [ASCORBIC ACID]
[12]
  IC50: 24.2 µM

## C=C1C(=O)O[C@@H]2[C@H]3O[C@]3(C)CC/C=C(\C)CC[C@@H]12
[13]
  IC50: 1.4 µM

## COc1ccc2c(c1)c(CC(=O)O)c(C)n2C(=O)c1ccc(Cl)cc1 [INDOMETHACIN]
[1]
  inhibition (INH): 25%
[14]
  inhibition (INH): 51%
[15]
  inhibition (INH): 80%
[2]
  ID50: 0.29 umol/cm2
[16]
  inhibition: Active
[17]
  inhibition: Active
[18]
  inhibition: Active
[19]
  inhibition: Active
[20]
  inhibition: Active
[21]
  inhibition: inactive
[22]
  inhibition: inactive
